Source: article PMC3204787 (Biochemistry, 2011)

Assays:
wild type HIV-1 RT [1] = molecular target: T1, wild type HIV-1 RT (Human immunodeficiency virus type 1 group M subtype B, UniProt P03366); experiment: Steady-state kinetics of polymerization, wild-type enzyme; assay type: biochemical; settings: WT, 25°C
HIV-1 RT Q91A [2] = molecular target: T2, HIV-1 RT Q91A (Human immunodeficiency virus type 1 group M subtype B, UniProt P03366, Q690A); experiment: Steady-state kinetics of polymerization, Q91A mutant; assay type: biochemical; settings: Q91A, 25°C
HIV-1 RT M184V [3] = molecular target: T3, HIV-1 RT M184V (Human immunodeficiency virus type 1 group M subtype B, UniProt P03366, M783V); experiment: Steady-state kinetics of polymerization, M184V mutant; assay type: biochemical; settings: 25°C
HIV-1 RT Q91N [4] = molecular target: T4, HIV-1 RT Q91N (Human immunodeficiency virus type 1 group M subtype B, UniProt P03366, Q690N); experiment: Steady-state kinetics of polymerization, Q91N mutant; assay type: biochemical
Summary of the method: (§1)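 Run at 25 °C with 40 nM mutant RT and 100 nM poly rA.dT18 or poly rC.dG18, each prepared by annealing equimolar template and primer at 20 μM. Buffer was 50 mM Tris-HCl pH 7.5, 2 mM MgCl2, 1 mM DTT and 100 μg/mL BSA. Complementary dTTP or dGTP was varied, with [3H]dTTP specific activity set using unlabeled dTTP. Reactions were started with MgCl2 and stopped with ice-cold 5% TCA at set times, then filtered and scintillation-counted. Km and Vmax came from Eadie-Hofstee plots of initial velocities; kcat = Vmax/[E].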

HIV-1 RT Q91N+M184V [5] = molecular target: T5, HIV-1 RT Q91N+M184V (Human immunodeficiency virus type 1 group M subtype B, UniProt P03366, M783V/Q690N); experiment: Steady-state kinetics of polymerization, Q91N+M184V mutant; assay type: biochemical; settings: 25°C
Summary of the method: as §1

HIV-1 RT Q91A+M184V [6] = molecular target: T6, HIV-1 RT Q91A+M184V (Human immunodeficiency virus type 1 group M subtype B, UniProt P03366, M783V/Q690A); experiment: Steady-state kinetics of polymerization, Q91A+M184V mutant; assay type: biochemical; settings: Q91A+M184V, 25°C
HIV-1 RT Q91A [7] = experiment: Steady-state kinetics of polymerization, Q91A mutant; assay type: biochemical, human immunodeficiency virus type 1; settings: Q91A vs wild type; poly-rA.dT18 template, dTTP
HIV-1 RT Q91A+M184V [8] = experiment: Steady-state kinetics of polymerization, Q91A+M184V mutant; assay type: biochemical, human immunodeficiency virus type 1; settings: Q91A/M184V vs wild type; poly-rA.dT18 template, dTTP
HIV-1 RT Q91N+M184V [9] = molecular target: T5, HIV-1 RT Q91N+M184V; experiment: Inhibition of reverse transcription by ddNTP inhibitors, Q91N+M184V mutant; assay type: biochemical; settings: for Ki: 37 °C 3 min; for IC50: IC50=Ki(1+[S]/Km)
Summary of the method: (§2)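 Recombinant heterodimeric HIV-1 RT (p66 with N-terminally His-tagged p51), mutation present in both subunits, used at 10 nM. The enzyme was preincubated with 100 nM poly rA.dT18 or poly rC-dG18 for 2 min at 25 °C. Synthesis was started with Mg-complexed 10 μM [3H]dTTP or dGTP (1 μCi per assay) plus varied ddTTP or ddGTP, then run 3 min at 37 °C. Reactions were stopped with cold 5% TCA/5 mM PPi, collected on GF/B filters and counted by scintillation. Ki came from percent inhibition using the competitive-inhibitor equation; IC50 = Ki(1+[S]/Km). Three independent experiments.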

HIV-1 RT Q91A+M184V [10] = molecular target: T6, HIV-1 RT Q91A+M184V; experiment: Inhibition of reverse transcription by ddNTP inhibitors, Q91A+M184V mutant; assay type: biochemical; settings: for Ki: 37 °C 3 min; for IC50: IC50=Ki(1+[S]/Km)
HIV-1 RT Q91N [11] = molecular target: T4, HIV-1 RT Q91N; experiment: Inhibition of reverse transcription by ddNTP inhibitors, Q91N mutant; assay type: biochemical; settings: for Ki: 37 °C 3 min; for IC50: IC50=Ki(1+[S]/Km)
Summary of the method: as §2

HIV-1 RT M184V [12] = molecular target: T3, HIV-1 RT M184V; experiment: Inhibition of reverse transcription by ddNTP inhibitors, M184V mutant; assay type: biochemical; settings: for Ki: 37 °C 3 min; for IC50: IC50=Ki(1+[S]/Km)
wild type HIV-1 RT [13] = molecular target: T1, wild type HIV-1 RT; experiment: Inhibition of reverse transcription by ddNTP inhibitors, wild-type enzyme; assay type: biochemical; settings: WT; for Ki: 37 °C 3 min; for IC50: IC50=Ki(1+[S]/Km)
HIV-1 RT Q91A [14] = molecular target: T2, HIV-1 RT Q91A; experiment: Inhibition of reverse transcription by ddNTP inhibitors, Q91A mutant; assay type: biochemical; settings: for Ki: 37 °C 3 min; for IC50: IC50=Ki(1+[S]/Km)
[15] = Poly rC.dG18 template-primer, dGTP substrate
[16] = Poly rA.dT18 template-primer, dTTP substrate
[17] = poly rC-dG18 100 nM, dGTP 10 μM
[18] = poly rA.dT18 100 nM, dTTP 10 μM

`Nc1nc2c(ncn2[C@H]2C[C@H](O)[C@@H](COP(=O)(O)OP(=O)(O)OP(=O)(O)O)O2)c(=O)[nH]1` [dGTP] was tested, and the KmdGTP (wild type HIV-1 RT [1]; Poly rC.dG18 template-primer) was 6.0 ± 1.4 µM, the Kcat (wild type HIV-1 RT [1]; [15]) was 0.15 ± 0.019 s⁻¹ and the KmdGTP (HIV-1 RT Q91A [2]; Poly rC.dG18 template-primer) was 25.0 ± 4.0 µM. The Kcat (HIV-1 RT Q91A [2]; [15]) was 0.02 ± 0.006 s⁻¹, the KmdGTP (HIV-1 RT M184V [3]; Poly rC.dG18 template-primer) was 8.0 ± 2.2 µM and the Kcat (HIV-1 RT M184V [3]; [15]) was 0.08 ± 0.011 s⁻¹. For the same molecule, the “decrease in catalytic efficiency” value (HIV-1 RT Q91N [4]; Q91N vs wild type, poly rC template, range given jointly for Q91N and Q91N/M184V) was 5–10 fold, the KmdGTP (HIV-1 RT Q91N [4]; Q91N, Poly rC.dG18 template-primer, 25°C) was 8.0 ± 2.1 µM and the Kcat (HIV-1 RT Q91N [4]; Q91N, Poly rC.dG18 template-primer, dGTP substrate, 25°C) was 0.02 ± 0.002 s⁻¹. It also gave a KmdGTP (HIV-1 RT Q91N+M184V [5]; Poly rC.dG18 template-primer) of 8.0 ± 1.8 µM, a Kcat (HIV-1 RT Q91N+M184V [5]; [15]) of 0.04 ± 0.012 s⁻¹ and a KmdGTP (HIV-1 RT Q91A+M184V [6]; Poly rC.dG18 template-primer) of 57.0 ± 5.0 µM. The Kcat (HIV-1 RT Q91A+M184V [6]; [15]) was 0.06 ± 0.010 s⁻¹.

`Cc1cn([C@H]2C[C@H](O)[C@@H](COP(=O)(O)OP(=O)(O)OP(=O)(O)O)O2)c(=O)[nH]c1=O` [dTTP] was tested, and the KmdTTP (wild type HIV-1 RT [1]; Poly rA.dT18 template-primer) was 3.0 ± 1.1 µM, the Kcat (wild type HIV-1 RT [1]; [16]) was 0.39 ± 0.6 s⁻¹ and the KmdTTP (HIV-1 RT Q91A [2]; Poly rA.dT18 template-primer) was 30.0 ± 3.5 µM. The Kcat (HIV-1 RT Q91A [2]; [16]) was 0.10 ± 0.03 s⁻¹, the “decrease in the catalytic efficiency” value (HIV-1 RT Q91A [7]) was 21 fold and the KmdTTP (HIV-1 RT M184V [3]; Poly rA.dT18 template-primer) was 3.5 ± 1.2 µM. The Kcat (HIV-1 RT M184V [3]; [16]) was 0.53 ± 0.12 s⁻¹, the KmdTTP (HIV-1 RT Q91N [4]; Q91N, Poly rA.dT18 template-primer, 25°C) was 7.0 ± 1.5 µM and the Kcat (HIV-1 RT Q91N [4]; Q91N, Poly rA.dT18 template-primer, dTTP substrate, 25°C) was 0.25 ± 0.08 s⁻¹. The KmdTTP (HIV-1 RT Q91N+M184V [5]; Poly rA.dT18 template-primer) was 5.0 ± 1.0 µM, the Kcat (HIV-1 RT Q91N+M184V [5]; [16]) was 0.27 ± 0.11 s⁻¹ and the KmdTTP (HIV-1 RT Q91A+M184V [6]; Poly rA.dT18 template-primer) was 37.0 ± 4.0 µM. For the same molecule, the Kcat (HIV-1 RT Q91A+M184V [6]; [16]) was 0.23 ± 0.07 s⁻¹ and the “decrease in the catalytic efficiency” value (HIV-1 RT Q91A+M184V [8]) was 43 fold.

`Nc1nc2c(ncn2[C@H]2CC[C@@H](COP(=O)(O)OP(=O)(O)OP(=O)(O)O)O2)c(=O)[nH]1` [ddGTP] gave a Ki (HIV-1 RT Q91N+M184V [9]; [17]) of 130 nM, an IC50 (HIV-1 RT Q91N+M184V [9]; [17]) of 285 nM and a Ki (HIV-1 RT Q91A+M184V [10]; [17]) of 418 nM. The IC50 (HIV-1 RT Q91A+M184V [10]; [17]) was 491 nM, the Ki (HIV-1 RT Q91N [11]; [17]) was 476 nM and the IC50 (HIV-1 RT Q91N [11]; [17]) was 1090 nM. For the same molecule, the Ki (HIV-1 RT M184V [12]; [17]) was 403 nM, the IC50 (HIV-1 RT M184V [12]; [17]) was 900 nM and the Ki (wild type HIV-1 RT [13]; [17]) was 112 nM. The IC50 (wild type HIV-1 RT [13]; [17]) was 308 nM, the Ki (HIV-1 RT Q91A [14]; [17]) was 885 nM and the IC50 (HIV-1 RT Q91A [14]; [17]) was 1240 nM.

`Cc1cn([C@H]2CC[C@@H](COP(=O)(O)OP(=O)(O)OP(=O)(O)O)O2)c(=O)[nH]c1=O` [ddTTP] showed a Ki (HIV-1 RT Q91N+M184V [9]; [18]) of 12 nM, an IC50 (HIV-1 RT Q91N+M184V [9]; [18]) of 36 nM and a Ki (HIV-1 RT Q91A+M184V [10]; [18]) of 45 nM. It also gave an IC50 (HIV-1 RT Q91A+M184V [10]; [18]) of 57 nM, a Ki (HIV-1 RT Q91N [11]; [18]) of 62 nM and an IC50 (HIV-1 RT Q91N [11]; [18]) of 150 nM. The Ki (HIV-1 RT M184V [12]; [18]) was 18 nM, the IC50 (HIV-1 RT M184V [12]; [18]) was 69 nM and the Ki (wild type HIV-1 RT [13]; [18]) was 4 nM. It also gave an IC50 (wild type HIV-1 RT [13]; [18]) of 17 nM, a Ki (HIV-1 RT Q91A [14]; [18]) of 76 nM and an IC50 (HIV-1 RT Q91A [14]; [18]) of 101 nM.
